Measurements published in ChEMBL document CHEMBL4033676, “Design, synthesis and biological evaluation of 3,4-dihydro-2(1H)-quinoline-O-alkylamine derivatives as new multipotent cholinesterase/monoamine oxidase inhibitors for the treatment of Alzheimer's disease” (Bioorg Med Chem, 2017).
Calls of active or inactive are those of the source. No cut-off for these calls is given here.

Assays:
[1] = physchem; details: PAMPA
[2] = Inhibition of rat serum BuChE using butyrylthiocholine chloride as substrate after 15 mins by Ellman's method
How it was run: (§1)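 Ellman assay. Equine serum or rat serum BuChE pre-incubated with test compound at various concentrations (DMSO <1%) in 0.1 M phosphate buffer pH 8.0 for 15 min at 37°C. DTNB (0.2%) added, absorbance read at 412 nm. Inhibition % = (1−Ai/Ac)×100. IC50 is the mean of three independent experiments, each run in triplicate.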

[3] = species: Homo sapiens; assay: Selectivity index, ratio of IC50 for recombinant human MAO-B to IC50 for recombinant human MAO-A
[4] = biological target: T1, Amine oxidase [flavin-containing] A (Homo sapiens, UniProt P21397); assay: Inhibition of recombinant human MAO-A expressed in baculovirus infected BTI insect cells using kynuramine as substrate after 30 mins by fluorescence assay
T1 sequence (P21397 whole entry): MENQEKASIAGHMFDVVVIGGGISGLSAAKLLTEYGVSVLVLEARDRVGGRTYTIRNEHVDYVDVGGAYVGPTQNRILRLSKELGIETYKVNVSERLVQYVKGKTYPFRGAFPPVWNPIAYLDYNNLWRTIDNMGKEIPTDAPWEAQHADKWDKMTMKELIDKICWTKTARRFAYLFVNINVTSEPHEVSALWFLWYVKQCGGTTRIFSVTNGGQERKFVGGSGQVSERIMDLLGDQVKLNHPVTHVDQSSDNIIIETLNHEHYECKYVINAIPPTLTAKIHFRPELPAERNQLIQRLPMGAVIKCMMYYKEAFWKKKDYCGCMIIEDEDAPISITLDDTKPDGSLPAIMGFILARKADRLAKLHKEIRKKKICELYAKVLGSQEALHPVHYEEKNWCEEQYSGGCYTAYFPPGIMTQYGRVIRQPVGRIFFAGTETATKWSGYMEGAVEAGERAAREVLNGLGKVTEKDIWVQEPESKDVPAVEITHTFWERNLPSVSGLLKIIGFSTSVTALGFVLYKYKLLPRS

[5] = test system: PC-12; assay: Cytotoxicity against rat PC12 cells assessed as decrease in cell viability at 100 uM after 24 hrs by MTT assay; format: cell-based; details: pc-12, 24 h
[6] = test system: PC-12; assay: Cytotoxicity against rat PC12 cells assessed as decrease in cell viability up to 10 uM after 24 hrs by MTT assay; format: cell-based; details: pc-12, 24 h
[7] = species: Rattus norvegicus; assay: Selectivity index, ratio of IC50 for rat serum BuChE to IC50 for 5% rat cortex homogenate AChE
[8] = biological target: Acetylcholinesterase (Electrophorus electricus, UniProt O42275); assay: Inhibition of electric eel AChE using acetylthiocholine chloride as substrate after 15 mins by Ellman's method
[9] = biological target: Cholinesterase (Equus caballus, UniProt P81908); assay: Inhibition of equine serum BuChE using butyrylthiocholine chloride as substrate after 15 mins by Ellman's method
How it was run: as §1

[10] = Selectivity index, ratio of IC50 for equine serum BuChE to IC50 for electric eel AChE
[11] = biological target: T2, Acetylcholinesterase (Rattus norvegicus, UniProt P37136)
T2 sequence (P37136 whole entry): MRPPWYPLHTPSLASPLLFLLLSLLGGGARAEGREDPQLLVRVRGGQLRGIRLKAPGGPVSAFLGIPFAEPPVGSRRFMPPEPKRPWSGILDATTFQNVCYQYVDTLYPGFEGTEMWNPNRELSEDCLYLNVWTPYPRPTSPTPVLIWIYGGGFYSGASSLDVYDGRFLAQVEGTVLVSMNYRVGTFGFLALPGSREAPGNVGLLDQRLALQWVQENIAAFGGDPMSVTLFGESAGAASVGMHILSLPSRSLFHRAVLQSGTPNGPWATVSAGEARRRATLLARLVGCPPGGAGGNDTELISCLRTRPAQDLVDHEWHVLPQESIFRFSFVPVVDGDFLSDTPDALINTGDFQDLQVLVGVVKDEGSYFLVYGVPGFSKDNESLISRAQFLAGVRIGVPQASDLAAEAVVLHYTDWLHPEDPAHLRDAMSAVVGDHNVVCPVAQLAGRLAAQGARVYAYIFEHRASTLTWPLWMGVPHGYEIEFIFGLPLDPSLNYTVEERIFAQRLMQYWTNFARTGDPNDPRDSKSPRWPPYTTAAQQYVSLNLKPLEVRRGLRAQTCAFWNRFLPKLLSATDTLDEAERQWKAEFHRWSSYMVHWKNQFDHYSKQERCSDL

[12] = biological target: T3, Amine oxidase [flavin-containing] B (Homo sapiens, UniProt P27338); assay: biochemical; format: cell-based
T3 sequence (P27338 whole entry): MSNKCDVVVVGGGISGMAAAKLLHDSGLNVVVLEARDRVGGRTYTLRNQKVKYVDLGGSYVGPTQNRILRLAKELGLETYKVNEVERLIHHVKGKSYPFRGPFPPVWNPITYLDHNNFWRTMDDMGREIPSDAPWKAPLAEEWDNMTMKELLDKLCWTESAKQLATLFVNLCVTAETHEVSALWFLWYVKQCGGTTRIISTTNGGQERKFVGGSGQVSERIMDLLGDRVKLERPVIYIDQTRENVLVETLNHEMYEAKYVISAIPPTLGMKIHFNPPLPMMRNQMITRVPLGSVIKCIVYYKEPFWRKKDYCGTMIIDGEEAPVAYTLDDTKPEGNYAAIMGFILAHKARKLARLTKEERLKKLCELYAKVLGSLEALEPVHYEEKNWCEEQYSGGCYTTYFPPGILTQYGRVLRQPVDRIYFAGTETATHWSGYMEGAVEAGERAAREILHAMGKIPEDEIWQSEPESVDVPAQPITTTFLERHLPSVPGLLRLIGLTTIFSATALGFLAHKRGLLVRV

[13] = biological target: Acetylcholinesterase (Electrophorus electricus) (UniProt O42275); assay: Mixed type inhibition of electric eel AChE using acetylthiocholine iodide as substrate up to 1 uM preincubated for 15 mins followed by substrate addition by Lineweaver-Burk plot analysis
How it was run: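 Purified Electrophorus electricus AChE (0.5 units/mL) in 0.1 M phosphate buffer pH 8.0 with 0.2% DTNB. Three inhibitor concentrations pre-incubated with enzyme for 15 min at 37°C, then acetylthiocholine iodide added at varying concentrations. Hydrolysis followed at 412 nm; no-inhibitor controls run in parallel. Weighted least-squares double-reciprocal analysis; Ki taken from the x-intercept of a secondary slope replot.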

[14] = biological target: Cholinesterase (Equus caballus) (UniProt P81908); assay: Inhibition of equine serum BuChE at 25 uM using butyrylthiocholine chloride as substrate after 15 mins by Ellman's method relative to control
[15] = biological target: Acetylcholinesterase (Electrophorus electricus) (UniProt O42275); assay: Inhibition of electric eel AChE at 25 uM using acetylthiocholine chloride as substrate after 15 mins by Ellman's method relative to control
[16] = species: Rattus norvegicus; assay: Inhibition of rat serum BuChE at 25 uM using butyrylthiocholine chloride as substrate after 15 mins by Ellman's method relative to control
[17] = biological target: T4, Acetylcholinesterase (Rattus norvegicus) (UniProt P37136); details: at 25 µM
T4 sequence (whole entry): T2 sequence (P37136 whole entry)

Cholinesterase, sequence (P81908 whole entry): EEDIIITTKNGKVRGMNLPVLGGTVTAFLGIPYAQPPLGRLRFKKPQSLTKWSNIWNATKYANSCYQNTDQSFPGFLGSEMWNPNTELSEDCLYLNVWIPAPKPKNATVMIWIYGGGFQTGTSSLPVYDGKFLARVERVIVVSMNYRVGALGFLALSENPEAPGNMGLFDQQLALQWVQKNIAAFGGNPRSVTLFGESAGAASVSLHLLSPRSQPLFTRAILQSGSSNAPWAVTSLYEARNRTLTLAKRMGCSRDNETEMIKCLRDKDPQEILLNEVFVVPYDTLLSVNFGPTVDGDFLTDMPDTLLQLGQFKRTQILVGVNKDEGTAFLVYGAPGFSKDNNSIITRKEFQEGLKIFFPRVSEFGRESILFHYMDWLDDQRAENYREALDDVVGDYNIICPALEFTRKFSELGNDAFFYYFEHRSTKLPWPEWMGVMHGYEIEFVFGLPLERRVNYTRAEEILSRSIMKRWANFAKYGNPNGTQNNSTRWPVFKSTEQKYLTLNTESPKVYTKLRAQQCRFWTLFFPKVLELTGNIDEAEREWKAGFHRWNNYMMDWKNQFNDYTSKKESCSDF
Acetylcholinesterase (Electrophorus electricus, UniProt O42275), sequence (O42275 whole entry): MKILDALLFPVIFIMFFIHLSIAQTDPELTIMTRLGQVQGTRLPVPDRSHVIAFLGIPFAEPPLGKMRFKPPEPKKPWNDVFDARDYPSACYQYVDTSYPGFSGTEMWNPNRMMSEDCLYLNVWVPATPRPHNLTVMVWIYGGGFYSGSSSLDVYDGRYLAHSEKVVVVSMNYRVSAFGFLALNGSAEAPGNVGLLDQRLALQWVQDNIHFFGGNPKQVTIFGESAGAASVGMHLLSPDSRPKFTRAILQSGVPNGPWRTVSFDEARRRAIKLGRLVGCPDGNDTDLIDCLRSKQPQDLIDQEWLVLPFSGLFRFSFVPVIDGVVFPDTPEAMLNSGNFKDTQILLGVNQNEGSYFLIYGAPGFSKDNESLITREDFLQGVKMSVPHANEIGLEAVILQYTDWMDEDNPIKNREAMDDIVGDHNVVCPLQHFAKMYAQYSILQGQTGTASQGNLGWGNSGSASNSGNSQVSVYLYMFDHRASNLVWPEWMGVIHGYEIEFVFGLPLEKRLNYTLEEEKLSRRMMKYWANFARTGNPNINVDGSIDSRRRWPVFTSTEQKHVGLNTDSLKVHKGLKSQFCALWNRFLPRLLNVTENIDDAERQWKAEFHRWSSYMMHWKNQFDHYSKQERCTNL
Acetylcholinesterase (Electrophorus electricus), sequence (O42275 24-633 limits assumed): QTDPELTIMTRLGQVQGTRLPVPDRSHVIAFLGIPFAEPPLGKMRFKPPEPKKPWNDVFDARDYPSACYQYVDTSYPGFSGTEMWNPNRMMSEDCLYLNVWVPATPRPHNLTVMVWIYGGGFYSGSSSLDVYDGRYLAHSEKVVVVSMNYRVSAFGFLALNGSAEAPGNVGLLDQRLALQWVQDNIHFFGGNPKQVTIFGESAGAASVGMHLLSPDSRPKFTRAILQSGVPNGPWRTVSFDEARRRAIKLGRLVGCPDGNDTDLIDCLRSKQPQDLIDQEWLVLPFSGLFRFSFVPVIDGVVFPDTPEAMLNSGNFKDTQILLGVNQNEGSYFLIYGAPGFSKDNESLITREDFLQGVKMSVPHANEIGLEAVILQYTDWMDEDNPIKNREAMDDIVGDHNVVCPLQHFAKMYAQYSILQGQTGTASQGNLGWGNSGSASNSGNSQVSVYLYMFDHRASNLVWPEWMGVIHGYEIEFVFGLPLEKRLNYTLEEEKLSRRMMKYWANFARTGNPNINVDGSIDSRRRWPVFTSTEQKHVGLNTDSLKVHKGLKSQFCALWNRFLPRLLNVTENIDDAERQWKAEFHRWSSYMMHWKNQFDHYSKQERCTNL
Cholinesterase (Equus caballus), sequence (P81908 whole entry): as the sequence (P81908 whole entry) above

Row | Structure (SMILES) | Papp at 18 h, 100 ug/ml [1] | IC50 [2] | Ratio IC50 [3] | IC50 [4] | Ratio IC50 [7] | IC50 [8] | IC50 [9] | Ratio IC50 [10] | IC50 [11] | IC50 [12] | further results
1 | CN1C(C(=O)Nc2ccccn2)=C(O)c2ccccc2S1(=O)=O [PIROXICAM] | 0.72 to 2.5 ×10⁻⁶ cm/s |  |  |  |  |  |  |  |  |  | 
2 | Cn1c(=O)c2c(ncn2C)n(C)c1=O [CAFFEINE] | 1.28 to 1.3 ×10⁻⁶ cm/s |  |  |  |  |  |  |  |  |  | 
3 | O=C1CCc2ccc(OCCCCCCN3CCC(Cc4ccccc4)CC3)cc2N1 | 25.6 ×10⁻⁶ cm/s | 3.6 µM | 4.7 | 0.3 µM | 1.9 | 0.56 µM | 2.3 µM | 4.1 | 1.9 µM | 1.4 µM | Activity [5]: 87.3%; Activity [6]: Non-Toxic; inhibition [13]: Active
4 | Clc1cccc(Cl)c1N=C1NCCN1 [CLONIDINE] | 5.1 to 5.3 ×10⁻⁶ cm/s |  |  |  |  |  |  |  |  |  | 
5 | O=C1CCc2ccc(O)cc2N1 |  |  |  |  |  |  |  |  |  |  | inhibition [14]: < 5%; inhibition [15]: < 5%; inhibition [16]: < 5%; inhibition [17]: < 5%
6 | O=C1CCc2ccc(OCCCCCCN3CCCCC3)cc2N1 |  | 27.2 µM | 3.4 | 9.4 µM | 4.5 | 17.8 µM | 14.1 µM | 0.8 | 6 µM | 31.7 µM | 
7 | O=C1CCc2ccc(OCCCN3CCCCC3)cc2N1 |  | 22.9 µM | 0.5 | 13.1 µM | 1.4 | 12.2 µM | 39 µM | 3.2 | 16.5 µM | 6.2 µM | 
8 | CCN(CC)CCCCOc1ccc2c(c1)NC(=O)CC2 |  | 9.5 µM | 0.5 | 7.7 µM | 0.7 | 5.1 µM | 7.7 µM | 1.5 | 14.5 µM | 4 µM | 
9 | CCn1cc(C(=O)O)c(=O)c2cc(F)c(N3CCNCC3)cc21 [NORFLOXACIN] | 0.1 to 0.42 ×10⁻⁶ cm/s |  |  |  |  |  |  |  |  |  | 
10 | CCn1cc(C(=O)O)c(=O)c2cc(F)c(N3CCNCC3)nc21 [ENOXACIN] | 0.47 to 0.9 ×10⁻⁶ cm/s |  |  |  |  |  |  |  |  |  | 
11 | O=C1CCc2ccc(OCCCCCCN3CCN(c4ccccn4)CC3)cc2N1 |  | 48.2 µM | 2 | 5.6 µM | 1.4 | 19.1 µM | 4.1 µM | 0.2 | 34.1 µM | 11.3 µM | 
12 | Cn1c(=O)c2[nH]cnc2n(C)c1=O.O [THEOPHYLLINE] | 0.1 to 0.12 ×10⁻⁶ cm/s |  |  |  |  |  |  |  |  |  | 
13 | O=C1CCc2ccc(OCCCCCN3CCN(c4ccccn4)CC3)cc2N1 |  | 44.6 µM | 1.6 | 13 µM | 1.6 | 15.6 µM | 6.2 µM | 0.4 | 28.4 µM | 20.3 µM | 
14 | CC(C)N1CCN(CCCCCCOc2ccc3c(c2)NC(=O)CC3)CC1 |  | 1.8 µM | 3.7 | 6.8 µM | 0.7 | 0.76 µM | 2 µM | 2.7 | 2.43 µM | 24.9 µM | 
15 | C#CCN(CCCCOc1ccc2c(c1)NC(=O)CC2)Cc1ccccc1 |  | 32.1 µM | 1 | 9.3 µM | 1.4 | 21.4 µM | 19.1 µM | 0.9 | 23.3 µM | 9.1 µM | 
16 | CCN(CC)CCCCCOc1ccc2c(c1)NC(=O)CC2 |  | 14.7 µM | 0.7 | 11.4 µM | 0.4 | 8.2 µM | 21.9 µM | 2.7 | 34.1 µM | 8.5 µM | 
